Results on 7 compounds are retold here after publication PMC8320611 (Current Research in Toxicology, 2020).

The test system of data set [1] is HepG2 cells. Put plainly: Resazurin reduction assay. The format is cell-based, human. The following applies: HepG2, 1 h or 24 h incubation, 0–100 μM, vs negative control 1% DMSO. The procedure, abridged: (§1)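 Cells were seeded at 180,000 per well (HepG2 in RPMI 1640, HT29 in DMEM; 5% FCS, 37 °C, 5% CO2). After 24 h they were exposed to 0.1, 1, 10 or 100 μM test compound for 1 h or 24 h, using DMSO stocks diluted 1:100, in triplicate. Controls were 0.1% SDS and 1% DMSO. Cells were washed and given resazurin for 1 h; fluorescence was read at 544/590 nm. Blank-subtracted values are % of DMSO control, mean ± SD of three experiments.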
In general terms: Alamar Blue is a resazurin reagent that responds to reducing activity.

Data set [2] concerns HT29 cells. Put plainly: Resazurin reduction assay. It is filed as cell-based, human. The following applies: HT29, 1 h or 24 h incubation, 0–100 μM, vs negative control 1% DMSO. In outline:
as §1

The test system of data set [3] is HepG2 cells. Put plainly: Comet assay. The format is cell-based, human. The settings on record: for Total DNA strand breaks with FPG treatment (%-TI): HepG2, 24 h, 10 or 100 μM, FPG treated, two independent experiments; for Background DNA-strand breaks (tail intensity): HepG2, 24 h incubation, 10–100 μM, without FPG. The procedure, abridged:
(§2)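 Cells at 80–90% confluence, viability >80% by trypan blue (HepG2 in RPMI 1640, HT29 in DMEM; 5% FCS) were exposed 24 h to 10 or 100 μM test compound from DMSO stock diluted 1:1000. Controls were 0.1% DMSO and 10 J/m2 UVC. Slides were lysed overnight at 4 °C, then treated with FPG or buffer. Unwinding was pH 13.5, 20 min; electrophoresis 20 min, 25 V. Mean tail intensity was scored on 2 × 50 cells/slide. Without FPG: three independent experiments; with FPG: two, in duplicate.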

Data set [4] relates to HT29 cells. As to the kind of experiment: Comet assay. It is filed as cell-based, human. The following applies: for Total DNA strand breaks with FPG treatment (%-TI): HT29, 24 h, 10 or 100 μM, FPG treated, two independent experiments; for Background DNA-strand breaks (tail intensity): HT29, 24 h incubation, 10–100 μM, without FPG. In outline:
as §2

The conditions of data set [5]: in vitro studies; ref Prasad, 2000; cited from earlier work.
In data set [6] the test system is human ovary carcinoma cell line ES-2. The following applies: ES-2, 48 h incubation, at 1 mM; ref Liu et al., 2017; cited from earlier work.
Data set [7] deals with HT29 clone 19A human colon tumor cells. The following applies: ref Pool-Zobel et al., 2000, cited from earlier work; for DNA strand breaks (comet assay): 15 min incubation, 100 μM END and ENL.
The conditions of data set [8]: ref Hu et al., 2007; cited from earlier work.
The subject of data set [9] is extracellular vascular endothelial growth factor (VEGF). The settings on record: in vivo, mice with established human breast cancer; ref Dabrosin et al., 2002; cited from earlier work.
The test system of data set [10] is microbiota from human faeces. The following applies: incubation with microbiota from human faeces for 24 h; ref Heinonen et al., 2001; cited from earlier work.
For data set [11] the following is noted: stated in the introduction, no reference given; cited from earlier work.
Data set [12] concerns human myelocytic HL-60 leukemia cancer cells. The settings on record: HL-60, incubation with 0.5–40 μM; ref Park et al., 2008; cited from earlier work.

On to `OC[C@H](Cc1cccc(O)c1)[C@H](CO)Cc1cccc(O)c1` [END, (2R,3R)-2,3-bis[(3-hydroxyphenyl)methyl]butane-1,4-diol], for which the Relative vitality result in [1] and in data set [2] was “no significant reductions” throughout. The “Total DNA strand breaks with FPG treatment (%-TI)” value (shortened to “Total DNA strand breaks … (%-TI)”) in data set [3] and in [4] was “No modulation” in each case. In addition, the “Background DNA-strand breaks (tail intensity)” value (“Background DNA-strand breaks” below) in [3] and in [4] was “No significant modulation” throughout. In data set [5], the “Levels of reactive oxygen species (antioxidant effect)” value (from here on “Levels of reactive oxygen species”) is reported as “reduce the levels of reactive oxygen species”. For the same compound, the Vitality result in [6] is “significant decrease in vitality”. For the same compound, the “DNA strand breaks (comet assay)” value in data set [7] is “no differences to the negative control”. Also, the “Oxidised pyrimidine DNA bases” value in data set [7] is “reduced”. In addition, the “Protection against DNA damage and lipid peroxidation” value (“Protection” below) in [8] is “protect against DNA damage and lipid peroxidation”.

For `O=C1OC[C@H](Cc2cccc(O)c2)[C@H]1Cc1cccc(O)c1` [ENL, (3R,4R)-3,4-bis[(3-hydroxyphenyl)methyl]oxolan-2-one], the Relative vitality result in [1] was “no significant reductions”. Besides, the Relative vitality entry in data set [2] was “no significant reductions”. Further, in data set [3], the “Total DNA strand breaks … (%-TI)” value is reported as “no significant modulation” and the “Background DNA-strand breaks” value was “No significant modulation”. In addition, in data set [4], the “Total DNA strand breaks … (%-TI)” value is on record as “no significant modulation” and the “Background DNA-strand breaks” value is “No significant modulation”. For the same compound, in data set [9], the “Extracellular VEGF” value was “suppressed”. For the same compound, in data set [5], the “Levels of reactive oxygen species” value was “reduce the levels of reactive oxygen species”. The Vitality entry in data set [6] was “significant decrease in vitality”. In data set [7], the “DNA strand breaks (comet assay)” value is reported as “no differences to the negative control”, the “Oxidised pyrimidine DNA bases” value is listed as “reduced” and the “Oxidized purine DNA bases” value was “had such an impact”. Besides, in data set [8], the “Protection” value is “protect against DNA damage and lipid peroxidation”.

On to `COc1cc([C@H]2OC[C@H]3[C@@H]2CO[C@@H]3c2ccc(O[C@@H]3O[C@H](CO)[C@@H](O)[C@H](O)[C@H]3O)c(OC)c2)ccc1O[C@@H]1O[C@H](CO)[C@@H](O)[C@H](O)[C@H]1O` [Pin-DG, pinoresinol diglycoside], for which the “Conversion into END and ENL” value in data set [10] is 55%.

As to `COc1cc(C[C@@H](CO)[C@H](CO)Cc2ccc(O)c(OC)c2)ccc1O` [Seco, secoisolariciresinol], the “Conversion into END and ENL” value in [10] is listed as 72%. For the same compound, the “Levels of reactive oxygen species” value in data set [5] was “reduce the levels of reactive oxygen species”. Moreover, the “Protection” value in [8] is “protect against DNA damage and lipid peroxidation”.

Regarding `COc1cc(C[C@@H](CO[C@@H]2O[C@H](CO)[C@@H](O)[C@H](O)[C@H]2O)[C@H](CO[C@@H]2O[C@H](CO)[C@@H](O)[C@H](O)[C@H]2O)Cc2ccc(O)c(OC)c2)ccc1O` [Seco-DG, seco-diglycoside], the Solubility in water entry in [11] is recorded as “highly soluble”.

As to `COc1cc([C@H]2OC[C@H]3[C@@H]2CO[C@@H]3c2cc(OC)c(O)c(OC)c2)cc(OC)c1O` [Syr, 4,4′-(1S,3aR,4S,6aR)-Tetrahydro-1H,3H-furo[3,4-c]furan-1,4-diylbis(2,6-dimethoxy-phenol)], the Relative vitality result in data set [1] and in data set [2] was “no significant reductions” throughout. Also, in data set [12], the “Cell vitality (MTT assay)” value is reported as “significant concentration-dependent decrease”.

Take `O=c1c(-c2ccc(O)cc2)coc2cc(O)cc(O)c12` [genistein, reference compound]: the “DNA strand breaks (comet assay)” value in data set [7] is “induced highly significant”.
